Source: ChEMBL document CHEMBL3286178, “Cell membrane mediated (-)-epicatechin effects on upstream endothelial cell signaling: evidence for a surface receptor” (Bioorg Med Chem Lett, 2014)
The source made the active and inactive calls. The rule behind the calls is not given here.

Key:
[1] = Binding affinity to rat brain cell membrane; format: cell membranes
brain = assay: Binding affinity to rat brain cell membrane at 10 uM
Homo sapiens [2] = species on record: Homo sapiens; assay: Induction of PI3K in calcium free HCAEC assessed as PDK1 phosphorylation at 100 nM after 10 mins incubation by Western blot analysis in presence of wortmannin
Method in brief: (§1)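 Ca2+-free human coronary artery endothelial cells treated 10 min with 100 nM free or dextran-conjugated compound (conjugate dose expressed as equivalent bound compound); phospho-PI3K, phospho-PDK1, phospho-AKT, phospho-eNOS (Ser1177, Ser615) and PIP3 assessed, with or without PI3K inhibitor wortmannin; Western blots representative of three independent experiments.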

[3] = biological target: T1, Nitric oxide synthase 3 (Homo sapiens) (UniProt P29474); assay: Induction of eNOS activation in calcium free HCAEC assessed as phosphorylation at serine 1177 at 100 nM after 10 mins incubation; method in brief: as §1
T1 sequence (whole entry): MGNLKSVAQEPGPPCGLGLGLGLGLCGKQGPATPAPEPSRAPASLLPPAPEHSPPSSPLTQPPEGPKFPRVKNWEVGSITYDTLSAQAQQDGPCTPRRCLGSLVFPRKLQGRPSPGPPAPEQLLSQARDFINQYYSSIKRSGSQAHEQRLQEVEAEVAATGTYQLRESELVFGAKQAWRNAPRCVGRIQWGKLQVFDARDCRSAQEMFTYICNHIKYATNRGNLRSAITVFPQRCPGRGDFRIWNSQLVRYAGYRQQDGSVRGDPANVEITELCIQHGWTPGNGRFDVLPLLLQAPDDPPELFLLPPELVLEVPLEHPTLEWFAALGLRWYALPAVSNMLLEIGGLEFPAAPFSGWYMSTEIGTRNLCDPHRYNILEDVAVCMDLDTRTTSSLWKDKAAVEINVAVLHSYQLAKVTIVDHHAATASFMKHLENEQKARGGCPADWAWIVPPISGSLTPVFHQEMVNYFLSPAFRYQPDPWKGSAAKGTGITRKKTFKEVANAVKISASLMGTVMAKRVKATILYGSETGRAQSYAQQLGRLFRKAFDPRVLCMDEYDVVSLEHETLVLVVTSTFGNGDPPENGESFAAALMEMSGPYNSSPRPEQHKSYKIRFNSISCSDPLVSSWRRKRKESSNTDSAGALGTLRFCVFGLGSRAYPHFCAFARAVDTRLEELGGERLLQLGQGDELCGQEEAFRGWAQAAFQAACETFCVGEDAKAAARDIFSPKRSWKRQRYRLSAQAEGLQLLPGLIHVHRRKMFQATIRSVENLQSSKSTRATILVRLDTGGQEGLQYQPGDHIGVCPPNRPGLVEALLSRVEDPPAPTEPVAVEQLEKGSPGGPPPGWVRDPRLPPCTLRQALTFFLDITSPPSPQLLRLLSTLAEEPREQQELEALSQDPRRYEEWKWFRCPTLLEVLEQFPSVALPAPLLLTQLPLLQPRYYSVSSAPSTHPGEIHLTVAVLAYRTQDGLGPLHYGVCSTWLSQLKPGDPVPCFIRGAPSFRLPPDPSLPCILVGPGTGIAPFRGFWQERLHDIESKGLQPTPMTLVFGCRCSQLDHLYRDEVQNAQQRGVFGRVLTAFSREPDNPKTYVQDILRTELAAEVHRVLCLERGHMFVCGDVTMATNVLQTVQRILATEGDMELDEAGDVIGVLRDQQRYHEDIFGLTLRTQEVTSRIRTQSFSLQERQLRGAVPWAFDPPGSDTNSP

Homo sapiens [4] = species on record: Homo sapiens; assay: Induction of PI3K phosphorylation in calcium free HCAEC at 100 nM after 10 mins incubation by Western blot analysis; method in brief: as §1
Homo sapiens [5] = species on record: Homo sapiens; assay: Induction of PIP3 level in calcium free HCAEC at 100 nM after 10 mins incubation by Western blot analysis in presence of wortmannin; format: functional; method in brief: as §1
[6] = biological target: T1, Nitric oxide synthase 3 (Homo sapiens); assay: Induction of eNOS activation in calcium free HCAEC assessed as phosphorylation at serine 615 at 100 nM after 10 mins incubation; method in brief: as §1
Homo sapiens [7] = species on record: Homo sapiens; assay: Induction of PI3K in calcium free HCAEC assessed as PDK1 phosphorylation at 100 nM after 10 mins incubation by Western blot analysis; method in brief: as §1
Homo sapiens [8] = species on record: Homo sapiens; assay: Induction of PIP3 level in calcium free HCAEC at 100 nM after 10 mins incubation by Western blot analysis; format: functional; method in brief: as §1
[9] = biological target: T1, Nitric oxide synthase 3 (Homo sapiens); assay: Induction of eNOS activation in calcium free HCAEC assessed as phosphorylation at serine 1177 at 100 nM after 10 mins incubation in presence of wortmannin; method in brief: as §1
Homo sapiens [10] = species on record: Homo sapiens; assay: Induction of PI3K in calcium free HCAEC assessed as Akt phosphorylation at 100 nM after 10 mins incubation by Western blot analysis in presence of wortmannin; method in brief: as §1
Homo sapiens [11] = species on record: Homo sapiens; assay: Induction of PI3K phosphorylation in calcium free HCAEC at 100 nM after 10 mins incubation by Western blot analysis in presence of wortmannin; method in brief: as §1
[12] = biological target: T1, Nitric oxide synthase 3 (Homo sapiens); assay: Induction of eNOS activation in calcium free HCAEC assessed as phosphorylation at serine 615 at 100 nM after 10 mins incubation in presence of wortmannin; method in brief: as §1
Homo sapiens [13] = species on record: Homo sapiens; assay: Induction of PI3K in calcium free HCAEC assessed as Akt phosphorylation at 100 nM after 10 mins incubation by Western blot analysis; method in brief: as §1
Homo sapiens [14] = species on record: Homo sapiens; assay: Effect on eNOS phosphorylation at Thr 495 in calcium free HCAEC at 100 nM after 10 mins incubation; format: functional

Compound `O=C(O[C@@H]1Cc2c(O)cc(O)cc2O[C@@H]1c1cc(O)c(O)c(O)c1)c1cc(O)c(O)c(O)c1` [EPIGALOCATECHIN GALLATE] has a Ki [1] of 25 nM.
`Oc1ccc(/C=C/c2cc(O)cc(O)c2)cc1` [RESVERATROL] gave a Ki [1] of 102 nM.
In the case of `O=C(O[C@@H]1Cc2c(O)cc(O)cc2O[C@@H]1c1ccc(O)c(O)c1)c1cc(O)c(O)c(O)c1` [EPICATECHIN GALLATE], the Ki [1] is reported as 25 nM.
In the case of `Oc1cc(O)c2c(c1)O[C@H](c1ccc(O)c(O)c1)[C@H](O)C2`, the Activity (brain) is reported as “inactive”, the Activity (Homo sapiens [2]) is reported as “inactive” and the Activity [3] is reported as “Active”. For the same compound, the Activity (Homo sapiens [4]) was “Active”, the Activity (Homo sapiens [5]) was “inactive” and the Activity [6] was “Active”. For the same compound, the Activity (Homo sapiens [7]) was “Active”, the Activity (Homo sapiens [8]) was “Active” and the Activity [9] was “inactive”. For the same compound, the Activity (Homo sapiens [10]) was “inactive”, the Activity (Homo sapiens [11]) was “inactive” and the Activity [12] was “inactive”. For the same compound, the Activity (Homo sapiens [13]) was “Active” and the Activity (Homo sapiens [14]) was “inactive”.
